Measurements published in ChEMBL document CHEMBL1122935, “3-(1-Indolinyl)benzylamines: a new class of analgesic agents” (J Med Chem, 1985).

Tests used:
Mus musculus [1] = assay: Inhibition of PQW-writhing in mice on subcutaneous administration at dose 10 mg/kg; assay type: functional; conditions: sc
Mus musculus [2] = assay: inhibition of PQW-writhing in mice on subcutaneous administration at dose 10 mg/kg. compound showed slight activity in the range of 10-34%,; assay type: functional; conditions: sc
Mus musculus [3] = assay: inhibition of PQW-writhing in mice on subcutaneous administration at dose 10 mg/kg. compound showed moderate activity in the range of 35-69%.; assay type: functional; conditions: sc
Mus musculus [4] = assay: Inhibition of PQW-writhing in mice on subcutaneous administration at dose 10 mg/kg. compound showed 10-34% inhibition (slight activity); assay type: functional; conditions: sc
Rattus norvegicus [5] = organism: Rattus norvegicus; assay: The analgesic activity by D'Armour-Smith tail-flick assay in rats.; assay type: functional
Method in brief: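 Rat tail-flick test. Compound was given sc in distilled water at 4, 8, 16 and 32 mg/kg, and percent analgesic activity was recorded at each dose. ED50 was calculated by Litchfield-Wilcoxon analysis with 95% confidence limits.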

Mus musculus [6] = assay: (§1) Oral anti-writhing activity at a dose of 25 mg/kg administered perorally in PQW assay; assay type: functional
Method in brief: (§2)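 Mouse phenylquinone writhing assay with the compound given orally at 25 mg/kg. Writhing was induced with 0.125% phenyl-p-benzoquinone in 5% aqueous ethanol, 10 mL/kg ip. Writhes were counted over 10 min after a 5-min wait, and percent inhibition was calculated against vehicle-treated controls.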

Rattus norvegicus [7] = assay: as §1; assay type: functional; method in brief: as §2
[8] = Compound was tested for the approximate analgesic lethal dose (ALD50) on rats; assay type: ADME, organism-based; conditions: rat, in vivo; read-out: ALD50
Mus musculus [9] = assay: Inhibition of PQW-writhing in mice on subcutaneous administration at dose 25 mg/kg; Range of inhibition 35-69% (moderate activity); assay type: functional; conditions: sc
Mus musculus [10] = assay: inhibition of PQW-writhing in mice on subcutaneous administration at dose 10 mg/kg. compound showed slight activity in the range of 10-34%; assay type: functional; conditions: sc
Mus musculus [11] = assay: Inhibition of PQW-writhing in mice on subcutaneous administration at dose 10 mg/kg; Slight activity in the range of 10-34%; assay type: functional; conditions: sc
Mus musculus [12] = assay: Inhibition of PQW-writhing in mice on subcutaneous administration at dose 10 mg/kg; Moderate activity in the range of 35-69%.; assay type: functional; conditions: sc

`NCc1cccc(CN2CCc3cc(Cl)ccc32)c1` gave an ED50 (Mus musculus [1]) of 20.2 mg/kg.

With `CCOC(=O)NCc1cccc(N2CCc3ccccc32)c1` the inhibition in vivo at 10 mg/kg (Mus musculus [2]) was 34%.

`c1cc(CNCC2CC2)cc(N2CCc3ccccc32)c1` gave an inhibition in vivo at 10 mg/kg (Mus musculus [3]) of 69%.

In the case of `NCc1ccc(N2CCc3ccccc32)cc1`, the inhibition in vivo at 10 mg/kg (Mus musculus [4]) is reported as 34%.

Work on `O=C(NCc1cccc(N2CCc3ccccc32)c1)C1CC1` yielded an inhibition in vivo at 10 mg/kg (Mus musculus [3]) of 69%.

For `CC(C)=CCN1CC[C@]2(C)c3cc(O)ccc3C[C@H]1[C@H]2C` [(+)-PENTAZOCINE], the ED50 (Rattus norvegicus [5]) was 14.6 mg/kg and the ED50 (Mus musculus [1]) was 2.3 mg/kg.

With `COc1ccc2c(c1)CCN2c1cccc(CN)c1` the inhibition in vivo at 10 mg/kg (Mus musculus [3]) was 69%.

With `NC(c1ccccc1)c1cccc(N2CCc3ccccc32)c1` (centres undefined) the inhibition in vivo at 10 mg/kg (Mus musculus [3]) was 69%.

`c1ccc(CCNCc2cccc(N3CCc4ccccc43)c2)cc1` gave an inhibition in vivo at 10 mg/kg (Mus musculus [2]) of 34%.

`NCc1cccc(N2CCc3cc(Cl)ccc32)c1` gave an ED50 (Mus musculus [1]) of 4.2 mg/kg.

`NCc1cccc(N2CCc3ccccc32)c1` showed an inhibition in vivo at 25 mg/kg (Mus musculus [6]) of 36%, an inhibition in vivo at 25 mg/kg (Rattus norvegicus [7]) of 19% and an ED50 (Rattus norvegicus [5]) of 27 mg/kg. It also gave an ED50 (Mus musculus [1]) of 4.2 mg/kg and an LD50 [8] greater than 100 mg/kg.

Work on `O=C(Cc1ccccc1)NCc1cccc(N2CCc3ccccc32)c1` yielded an inhibition in vivo at 10 mg/kg (Mus musculus [3]) of 69%.

`CCC(=O)O[C@](Cc1ccccc1)(c1ccccc1)[C@H](C)CN(C)C` [PROPOXYPHENE] showed an ED50 (Mus musculus [1]) of 3.9 mg/kg.

`NCc1ccccc1N1CCc2ccccc21` showed an ED50 (Mus musculus [1]) of 14.1 mg/kg.

With `NCCc1cccc(N2CCc3ccccc32)c1` the inhibition in vivo at 10 mg/kg (Mus musculus [3]) was 69%.

`Nc1ccccc1N1CCc2ccccc21` showed an inhibition in vivo at 25 mg/kg (Mus musculus [9]) of 43%.

With `NCc1cccc(-n2ccc3cc(Cl)ccc32)c1` the inhibition in vivo at 10 mg/kg (Mus musculus [10]) was 34%.

For `COc1ccc2c(c1)CCN2Cc1cccc(CN)c1`, the inhibition in vivo at 10 mg/kg (Mus musculus [11]) was 34%.

`CN(C)Cc1cccc(N2CCc3ccccc32)c1` gave an inhibition in vivo at 10 mg/kg (Mus musculus [2]) of 34%.

Compound `NCc1cccc(-n2ccc3ccccc32)c1` has an ED50 (Mus musculus [1]) of 19.1 mg/kg.

For `NCc1cccc(CN2CCc3ccccc32)c1`, the inhibition in vivo at 10 mg/kg (Mus musculus [12]) was 69%.

Work on `COc1ccc2c(ccn2-c2cccc(CN)c2)c1` yielded an inhibition in vivo at 10 mg/kg (Mus musculus [3]) of 69%.

For `CC(N)c1cccc(N2CCc3ccccc32)c1` (centres undefined), the inhibition in vivo at 10 mg/kg (Mus musculus [3]) was 69%.

Compound `CNCc1cccc(N2CCc3ccccc32)c1` has an inhibition in vivo at 10 mg/kg (Mus musculus [2]) of 34%.
